Laboratory results taken from PubChem BioAssay.
Values without a mark were called inactive. Records with an inconclusive call do not appear. Active and inactive are the calls of the source.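 Rule for the calls, unless noted: active = inhibition over a set limit, the all-compound mean plus 3 SD, in both replicate runs; inconclusive = over that limit in just one replicate run; inactive = at or under that limit in both runs.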

What was measured:
[1] = OD615 S. cerevisiae growth inhibition, permissive medium, pilot counter-assay, permissive growth control for S. cerevisiae lifespan shortening project (AID 705;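 active = growth inhibition above 25% in both replicates, a cutoff set 3 SD above the mean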); conditions: OD615, 24 h, at 10 µM, active compounds read high
In short: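 Material: engineered DeaD yeast; Compound: one dose 10 µM, DMSO 0.25% final; Detection: absorbance (optical density) at 615 nm; Buffer or medium: permissive raffinose/galactose medium; Timing: 24 h exposure, 30 °C.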

[2] = Restrictive medium S. cerevisiae growth inhibition, OD615, pilot screen of yeast lifespan reduction project, restrictive growth control (AID 706;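 active = growth inhibition above a set limit, 3 SD over mean compound inhibition, in both replicates, cut at about 43% in these data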;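 note: modified DeaD lifespan yeast strain shifted to restrictive glucose medium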); conditions: OD615, 48 h, at 10 µM, active compounds read high
In short: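 Buffer or medium: restrictive glucose medium (CSMM-D); test system: modified S. cerevisiae; doses: single dose of 10 µM compound final, 0.25% DMSO; schedule: 48 h compound exposure at 30 °C; detection: absorbance (optical density) measured at 615 nm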

[3] = viability gain of MRP-1-high H69AR cells under doxorubicin, pilot screen, MRP-1 activator project, CellTiter-Glo, duplicate (AID 807;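 active = viability increase at or above a cutoff of the median across tested compounds plus 3 SD, cut at about 8.5% in these data, passing the limit was not always enough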;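 note: compound pretreatment 18-22 h then 72 h combined with doxorubicin; 0% = doxorubicin alone and 100% = vehicle without doxorubicin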); conditions: H69AR viability with doxorubicin, CellTiter-Glo luminescence; at 10 µM; active compounds read high
[4] = growth suppression of beta-catenin knockout HCT116, pilot screen, human colon tumor cells (AID 823;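 active = cell viability at or below a set limit in both duplicate runs, the limit being the all-compound median minus 4 SD, cut at about 23% in these data, passing the limit was not always enough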;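 note: 0% = wells killed by 20 µM Hyamine and 100% = untreated DMSO cell wells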); conditions: CellTiter-Glo, 60 h, at 10 µM, active compounds read low
[5] = inhibitors of the yeast RAM network, pilot screen, dse1pr::URA3 reporter, 5-FOA selection (AID 869);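 note: 0% = DMSO wells with no growth and 100% = 10 µM 1-NA-PP1 with full growth; RAM network block rescues cells from 5-FOA so hits raise OD615 growth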; conditions: S. cerevisiae dse1pr::URA3 5-FOA growth, OD615, 2 d; at 10 µM; active compounds read high; strain carries analog-sensitive mutant Cbk1 kinase
[6] = RAM signaling pathway blockade in yeast – S. cerevisiae, Pdr1DBD-CYC8 efflux-inhibited sensitized strain, primary screen (AID 1298;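 active = RAM network inhibition above 8.4% in each of two replicates, 3 SD over the compound average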;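 note: 0% = DMSO untreated cells without growth and 100% = 10 µM 1-NA-PP1 full growth; higher means more yeast growth rescued from 5-FOA killing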); conditions: S. cerevisiae cbk1-as DSE1-URA3 strain, 5-FOA growth OD615, 2 d; at 50 µM; active compounds read high

Compound | growth inhibition [1] | growth inhibition [2] | viability increase [3] [%] | viability [4] [%] | inhibition [5] [%] | RAM network inhibition [6] [%]
O=C1c2ccccc2C(=O)N1CCCC(=O)N1CCc2ccccc21 | -21.9% | 8.75% | -0.37 | 95.7 | 2.44 | 10.1
O=C(CN(CC(=O)N1CCOCC1)S(=O)(=O)c1ccc(Br)s1)N1CCOCC1 | 5.73% | -2.16% | -3.71 | 98 | -0.32 | 0.11
Cc1cc(C)nc(/N=c2/ssnc2Cl)c1 | 100% (active) | 89.9% (active) | -7.78 | 30.8 | 1.81 | -2.52
Cn1cc(S(=O)(=O)CC(=O)Nc2ccc3c(c2)OCCO3)c2ccccc21 | -14.9% | -1.21% | -1.77 | 106 | 3.01 | 3.07
Cc1cccc(C)c1NC(=O)CSc1nnc([C@@H]2CCCN2C(=O)OC(C)(C)C)o1 | -11.8% | -6.59% | -1.42 | 96.3 | 2.23 | 8.94
Cc1cc(C)c(S(=O)(=O)NCC2CCC(C(=O)NCCCN3CCOCC3)CC2)c(C)c1 (stereo not given) | -6.14% | 7.86% | -3.2 | 81.3 | 0.675 | -0.63
CCN(Cc1ccncc1)C(=O)c1cccc(S(=O)(=O)N2CCOCC2)c1 | -4.12% | 6.31% | -2.89 | 99.1 | 1.07 | 9.82
N#Cc1c(-c2ccccc2)cc(-c2ccco2)c(C#N)c1N | -21.9% | -10.5% | -7.79 | 38.5 | 1.86 | 8.41
COc1cccc(C(=O)Nc2ccc(-c3nc4ccccc4o3)c(O)c2)c1 | -13.4% | -12.1% | -4.28 | 30.4 | 3.71 | 3.99
CCOC(=O)c1cc(NC(=O)OC)c(C)nc1C | -4.66% | 4.23% | -2.65 | 106 | 0.81 | 3.38
COCCNC(=O)c1cn(C)c(=O)c2cc(OC)c(OC)cc12 | -20.6% | -7.83% | -1.73 | 95.5 | 1.6 | 7.53
C(=N\c1nccs1)/c1c[nH]c2ccccc12 | -17.6% | 7.43% | -4.92 | 92.4 | 2.52 | 3.02
Cc1ccc(N=C2SCCCN2C(=O)c2ccco2)cc1Cl | -10.1% | 4.65% | -5.58 | 87.6 | 0.575 | 0.78
O=c1[nH]c2ccc(S(=O)(=O)N3CCN(c4ccccc4F)CC3)cc2s1 | -19.3% | -7.76% | -4.17 | 93.3 | 0.75 | 4.21
Cc1cc(NC(=O)CN2CCN(c3ncccn3)CC2)no1 | -7.78% | -9.4% | -1.38 | 98.6 | 0.71 | 3.12
O=C(CN1C(=O)c2cccc3cccc1c23)N1CCN(c2ccc(F)cc2)CC1 | -26.6% | -0.695% | -2.42 | 94.1 | 2.49 | 8.63
COc1ccc2c(c1)SC1=NCCS(=O)(=O)N12 | -7.75% | -10.4% | -2.86 | 105 | 0.315 | 4.32
CCC(=O)N1CCc2cc(Br)cc(S(=O)(=O)N3CCN(c4ccccn4)CC3)c21 | -6.54% | -9.5% | -2.05 | 101 | 0.44 | 9.66
COc1ccccc1C(=O)Nc1nnn(C)n1 | -26.5% | 6.7% | -0.45 | 108 | 0.84 | 6.87
C=C(C)Cn1c(CCNC(=O)CCC)nc2ccccc21 | -9.26% | -10.3% | -0.98 | 99.1 | 1.54 | 2.19

Compound | growth inhibition [1] | growth inhibition [2] | viability increase [3] [%] | viability [4] [%] | inhibition [5] [%] | RAM network inhibition [6] [%]
Cc1c(C(=O)NCC2COc3ccccc3O2)oc2ccc(S(=O)(=O)N3CCOCC3)cc12 (stereo not given) | -22% | -8.28% | -2.13 | 42.2 | 3.01 | 6.17
C[C@@H](NC(=O)c1coc(=O)c(Br)c1)c1ccccc1 | -24.5% | 3.37% | -8.28 | 63.7 | 3.79 | 7.48
CCC(=O)N1CCc2cc(Br)cc(S(=O)(=O)CCC(=O)NCc3ccco3)c21 | -26.8% | 0.16% | -4.1 | 94.9 | 2.91 | 4.36
Cc1cccc(N2CCN(c3nc4ccccc4n4cnnc34)CC2)c1C | -11.7% | -6.28% | -4.42 | 49.3 | 1.89 | -0.66
O=C(Nc1nn[nH]n1)c1cccc(Oc2ccccc2)c1 | -18.5% | 8.51% | -0.81 | 96.5 | 3.22 | 7.27
Cc1nn(CCO)c(C)c1Oc1ccccc1O | 6.79% | 4.62% | -1.47 | 102 | 1.96 | 1.86
CCOC(=O)c1nc(-c2ccc3c(c2)OCO3)[nH]c1C | -0.36% | -0.67% | -6.6 | 29.7 | 3.15 | 1.76
Cc1ccc2nc(NC3=NCN(Cc4ccco4)CN3)nc(C)c2c1 | -1.68% | -0.67% | -7.05 | 27.2 | -0.585 | -1.94
CCOc1ccc(NC(=O)CSc2nnc(-c3ccccc3)n2N)cc1 | -8.33% | -0.575% | -6.71 | 93.8 | 0.495 | 2.18
Cc1cc(C)n2nc(CCc3nc4nc(C)cc(C)n4n3)nc2n1 | 3.12% | 4.29% | -1.49 | 94.8 | 0.62 | 1.76
CCOc1cc(C2C(C(=O)c3ccco3)=C(O)C(=O)N2CCc2ccccc2)ccc1O (stereo not given) | -35.8% | -4.2% | -1.77 | 97.2 | 4.93 | 4.16
Cc1cc(=O)n2[nH]c(C)c(-c3ccc(Cl)cc3)c2n1 | 3.86% | -11.8% | -5.81 | 34.2 | 2.29 | 5.64
O=C(CNC(=O)Cn1ccc2ccccc2c1=O)NCCCN1CCCCCC1 | -7.25% | -1.09% | -2.48 | 91.2 | -0.25 | 4.42
Cc1ccc(-c2nc(S(=O)(=O)c3ccc(F)cc3)c(SCC(=O)NCC3CCCO3)o2)cc1 (stereo not given) | -6.27% | 1.93% | -6.02 | 93.6 | 0.14 | 0.57
Cc1ccc(S(=O)(=O)c2nc(-c3ccc(F)cc3)oc2SCC(N)=O)cc1 | -20.8% | 0.745% | -2.75 | 100 | 1.27 | 1.2
CCn1cc(C(=O)N2CCN(c3ccccn3)CC2)c2cc(OC)c(OC)cc2c1=O | -18% | -7.93% | -4.32 | 104 | 0.495 | 6.02
CC(=O)Nc1ccc(S(=O)(=O)N2CCC(c3nc4ccc(C)cc4[nH]3)CC2)cc1 | -24.1% | 2.08% | -3.15 | 51.2 | 1.47 | 9.15
O=C(NCc1ccc(N2CCCC2=O)cc1)c1cn(CCc2ccccc2)nn1 | -5.88% | -13.3% | 1.6 | 95.1 | 1.7 | 7.58
c1ccc(-n2ncc3c2ncn2c(C4CCCCC4)nnc32)cc1 | -12.6% | -6.54% | 0.09 | 96.1 | 1.33 | 2.45
O=C(CSc1oc(-c2ccc(F)cc2)nc1S(=O)(=O)c1ccccc1)NCC1CCCO1 (stereo not given) | -15.8% | 4.17% | -5.58 | 90.8 | 2.46 | 6.86
